According to ChEMBL document CHEMBL1138206, “Lead compounds for antimalarial chemotherapy: purine base analogs discriminate between human and P. falciparum 6-oxopurine phosphoribosyltransferases” (J Med Chem, 2006):
Activity calls are given as the source filed them. The calls are words filed in the database; no cut-off is given here.

Assays:
[1] = Inhibition of Plasmodium falciparum HGXPRT at pH 7.4
[2] = tested on: Plasmodium falciparum
[3] = tested on: Plasmodium falciparum; test: Inhibition of [3H]hypoxanthine uptake in Plasmodium falciparum 3D7; type: functional, organism-based; conditions: 3D7, 48 h
[4] = tested on: Plasmodium falciparum; remark: listed apart in the source
[5] = tested on: Plasmodium falciparum; test: Antiplasmodial activity against Plasmodium falciparum 3D7; type: functional, organism-based
Method in brief: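 P. falciparum 3D7 kept in erythrocyte culture. Triplicate cultures exposed to a range of purine base concentrations for 48 h, without radiolabel. Giemsa-stained blood smears examined by light microscopy to determine parasitemia. IC50 taken as the inhibition of growth, from counts of viable parasites.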

[6] = tested on: Plasmodium falciparum; test: Antimalarial activity against Plasmodium falciparum 3D7 at 130 uM; type: functional, organism-based
[7] = tested on: Plasmodium falciparum; test: Inhibition of [3H]hypoxanthine uptake into Plasmodium falciparum 3D7 at 130 uM; type: functional, organism-based
[8] = tested on: Plasmodium falciparum; test: Antimalarial activity against Plasmodium falciparum 3D7 at 120 uM; type: functional, organism-based
[9] = tested on: Plasmodium falciparum; test: Inhibition of [3H]hypoxanthine uptake into Plasmodium falciparum 3D7 at 120 uM; type: functional, organism-based
[10] = tested on: Plasmodium falciparum; test: Antimalarial activity against Plasmodium falciparum 3D7 at 125 uM; type: functional, organism-based
[11] = tested on: Plasmodium falciparum; test: Inhibition of [3H]hypoxanthine uptake into Plasmodium falciparum 3D7 at 125 uM; type: functional, organism-based
[12] = Inhibition of Toxoplasma gondii 6 oxopurine phosphoribosyl transferase
[13] = tested on: Plasmodium falciparum; test: Antimalarial activity against Plasmodium falciparum; type: functional, organism-based
Method in brief: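 P. falciparum 3D7, a laboratory-adapted isolate, was kept in erythrocyte culture. Triplicate cultures were exposed to a range of purine base concentrations with 0.5 µCi/well [3H]hypoxanthine for 48 h, and label incorporation into nucleic acids was measured. Parallel cultures without label were run for 48 h, and parasitemia was read on Giemsa-stained smears by light microscopy. IC50 was derived for each read-out.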

[14] = tested on: Sphi609; test: Inhibition of Escherichia coli Sphi609 cells expressing human HGPRT; type: functional, cell-based
[15] = tested on: Plasmodium chabaudi; test: Inhibition of Plasmodium chabaudi 6 oxopurine phosphoribosyl transferase
[16] = tested on: Plasmodium lophurae; test: Inhibition of Plasmodium lophurae 6 oxopurine phosphoribosyl transferase
[17] = tested on: Sphi609; test: Inhibition of Escherichia coli Sphi609 cells expressing Plasmodium falciparum HGXPRT; type: functional, cell-based
[18] = substrate: Nc1nc2[nH]cnc2c(=O)[nH]1; conditions: Homo sapiens
[19] = substrate: Nc1nc2[nH]cnc2c(=S)[nH]1; conditions: Homo sapiens
[20] = substrate: O=c1[nH]cnc2nc[nH]c12; conditions: Homo sapiens
[21] = substrate: Oc1ncnc2[nH]ncc12; conditions: Homo sapiens
[22] = substrate: Sc1ncnc2nc[nH]c12; conditions: Homo sapiens
[23] = substrate: Nc1nc(O)c2[nH]nnc2n1; conditions: Homo sapiens
[24] = substrate: Nc1nc2[nH]cnc2c(=O)[nH]1; conditions: Homo sapiens; remark: listed apart in the source
[25] = substrate: Nc1nc2[nH]cnc2c(=S)[nH]1; conditions: Homo sapiens; remark: listed apart in the source
[26] = substrate: O=c1[nH]cnc2nc[nH]c12; conditions: Homo sapiens; remark: listed apart in the source
[27] = substrate: Oc1ncnc2[nH]ncc12; conditions: Homo sapiens; remark: listed apart in the source
[28] = substrate: Sc1ncnc2nc[nH]c12; conditions: Homo sapiens; remark: listed apart in the source

Row | Molecule | Km [2] [µM] | IC50 [3] [µM] | Km [4] [µM] | IC50 [5] [µM] | further results
1 | O=c1[nH]c(=O)c2nn[nH]c2[nH]1 |  |  |  |  | Ki [1]: ≥ 100 µM
2 | O=c1[nH]cnc2[nH]nnc12 | 25.6 | 90 | 145 | 38 | 
3 | O=c1[nH]c(=O)c2nc[nH]c2[nH]1 | 189 |  | 420 |  | Activity [6]: inactive; Activity [7]: inactive
4 | O=c1[nH]c(=S)c2nc[nH]c2[nH]1 | 82 |  |  |  | Activity [8]: inactive; Activity [9]: inactive
5 | O=c1[nH]c(S)nc2[nH]cnc12 |  |  |  |  | Activity [10]: inactive; Activity [11]: inactive
6 | Nc1nc2ncnc-2c[nH]1 [2-AMINOPURINE] |  |  |  |  | Ki [12]: 60 µM
7 | Nc1nc(Cl)c2nc[nH]c2n1 [6-CHLOROGUANINE] | 176 | 67 |  | 10 | 
8 | Nc1nc(O)c2[nH]nnc2n1 [8-AZAGUANINE] | 12.6 | 6.6 | 26.6 | 18 | 
9 | Oc1ncnc2[nH]ncc12 [ALLOPURINOL] | 10.5 | ≥ 150 | 11.7 |  | Activity [13]: inactive
10 | Nc1nc2[nH]cnc2c(=O)[nH]1 [GUANINE] | 0.83 | 35.3 | 1.4 | 60 | 
11 | O=c1[nH]cnc2nc[nH]c12 [HYPOXANTHINE] | 0.07 | 4.2 | 0.9 |  | 
12 | Sc1ncnc2nc[nH]c12 [MERCAPTOPURINE ANHYDROUS] | 0.02 | 1.3 | 1.6 | 2 | Activity [14]: Active; Activity [15]: Active; Activity [16]: Active; Activity [17]: Active
13 | Nc1nc2[nH]cnc2c(=S)[nH]1 [THIOGUANINE] | 0.75 | 21.3 | 1.9 | 10 | Activity [14]: Active; Activity [15]: Active; Activity [16]: Active; Activity [17]: Active
14 | Hypoxanthine-guanine phosphoribosyltransferase (Homo sapiens), P00492 (protein) MATRSPGVVISDDEPGYDLDLFCIPNHYAEDLERVFIPHGLIMDRTERLARDVMKEMGGHHIVALCVLKGGYKFFADLLDYIKALNRNSDRSIPMTVDFIRLKSYCNDQSTGDIKVIGGDDLSTLTGKNVLIVEDIIDTGKTMQTLLSLVRQYNPKMVKVASLLVKRTPRSVGYKPDFVGFEIPDKFVVGYALDYNEYFRDLNHVCVISETGKAKYKA |  |  |  |  | Km [18]: 1.9 µM; Km [19]: 1.7 µM; Km [20]: 3.4 µM; Km [21]: 47.9 µM; Km [22]: 1.15 µM; Km [23]: 72 µM; Km [24]: 1.9 µM; Km [25]: 5.9 µM; Km [26]: 3.1 µM; Km [27]: 135 µM; Km [28]: 3 µM
